The nature of data set [1]: Selectivity index, ratio of IC50 for mouse J774.1 cells to IC50 for Trypanosoma brucei brucei TC221 measured after 48 hrs. Format: toxicity. Particulars: J774.1 cells (versus Trypanosoma brucei brucei TC221), read-out: Ratio IC50. In a few lines:
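Selectivity index computed as IC50 (J774.1 macrophages, alamarBlue) divided by IC50 (T. b. brucei TC221, alamarBlue); duplicate determinations, means used.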

Data set [2] relates to Trypanosoma brucei brucei. Put plainly: Antitrypanosomal activity against Trypanosoma brucei brucei TC221 after 72 hrs by alamar blue assay. Format: functional. Particulars: TC221, 72 h. The method, boiled down: (§1)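 T. b. brucei TC221 bloodstream-form proliferation measured by alamarBlue (resazurin reduced to resorufin by living cells); 48 h and 72 h read-outs. IC50 derived per Räz et al. method; each compound tested in duplicate, mean of two values.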
In general terms: The colour change of resazurin is a common sign of viable cells or microbes.

The test system of another data set is Leishmania infantum. Description: Antileishmanial activity against Leishmania infantum. Format: functional.
Data set [3] is described as follows: Inhibition of trypanothione reductase.
The nature of data set [4]: Ratio of IC50 for Trypanosoma brucei rhodesiense rhodesain to IC50 for Trypanosoma brucei brucei TC221.
The next data set has as its target Rhodesain (Trypanosoma brucei rhodesiense, UniProt Q95PM0). Put plainly: Inhibition of Trypanosoma brucei rhodesiense rhodesain using Cbz-Phe-Arg-AMC as substrate measured for 10 mins by spectrofluorometric analysis.
For data set [5], the target named is Rhodesain (Trypanosoma brucei rhodesiense) (UniProt Q95PM0). Put plainly: Inhibition of Trypanosoma brucei rhodesiense rhodesain using Cbz-Phe-Arg-AMC as substrate by spectrofluorometric analysis.
Chain of Rhodesain (Trypanosoma brucei rhodesiense) (Q95PM0 1-450): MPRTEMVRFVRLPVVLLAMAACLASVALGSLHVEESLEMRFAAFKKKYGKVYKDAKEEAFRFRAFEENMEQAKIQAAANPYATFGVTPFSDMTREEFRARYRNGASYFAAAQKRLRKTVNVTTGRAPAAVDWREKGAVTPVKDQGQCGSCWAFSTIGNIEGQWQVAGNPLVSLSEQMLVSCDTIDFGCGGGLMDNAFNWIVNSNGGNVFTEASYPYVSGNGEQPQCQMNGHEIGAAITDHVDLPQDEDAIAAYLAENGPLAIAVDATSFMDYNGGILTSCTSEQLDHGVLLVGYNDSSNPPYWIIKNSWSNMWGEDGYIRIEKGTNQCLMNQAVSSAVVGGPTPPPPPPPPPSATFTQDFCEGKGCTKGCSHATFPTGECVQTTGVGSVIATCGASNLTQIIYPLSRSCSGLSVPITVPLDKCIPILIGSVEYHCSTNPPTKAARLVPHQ
Data set [6] shares this target. Put plainly: Inhibition of Trypanosoma brucei rhodesiense rhodesain at 20 uM using Cbz-Phe-Arg-AMC as substrate measured for 5 mins by spectrofluorometric analysis relative to control. In a few lines:
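Rhodesain in 50 mM sodium acetate pH 5.5 with 5 mM DTT, 5 mM EDTA, 200 mM NaCl; inhibitor 20 µM, substrate Cbz-Phe-Arg-AMC; AMC fluorescence (ex 380/em 460 nm) followed 5 min; activity from slopes of fluorescence vs time versus DMSO control; run in duplicate.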

Data set [7] has as its system Trypanosoma brucei brucei. Description: Antitrypanosomal activity against Trypanosoma brucei brucei TC221 after 48 hrs by alamar blue assay. Format: functional. Particulars: TC221, 48 h. In a few lines:
as §1

Data set [8] addresses Trypanothione reductase (Trypanosoma cruzi) (UniProt P28593). Description: Inhibition of Trypanosoma cruzi trypanothione reductase at 2 uM using 100 uM trypanothione disulfide as substrate by spectrophotometric method relative to control. In a few lines: (§2)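 TcTryR (about 2 nM) in 40 mM HEPES, 1 mM EDTA, pH 7.5, 100 µM NADPH; inhibitor at fixed 2 or 5 µM (screening range 1–5 µM) from DMSO stock; TS2 fixed at 40 or 100 µM; absorbance decrease monitored; percent inhibition versus DMSO control.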

The subject of a further data set is J774.1. Put plainly: Cytotoxicity against mouse J774.1 cells after 24 hrs by alamar blue assay. Format: cell-based. The settings on record: J774.1, 24 h.
Data set [9] addresses Trypanothione reductase (Trypanosoma cruzi) (UniProt P28593). Put plainly: Inhibition of Trypanosoma cruzi trypanothione reductase at 5 uM using 40 uM trypanothione disulfide as substrate by spectrophotometric method relative to control. The method, boiled down: as §2
For data set [10] the target is unchanged. Description: Inhibition of Trypanosoma cruzi trypanothione reductase at 5 uM using 100 uM trypanothione disulfide as substrate by spectrophotometric method relative to control. The method, boiled down: as §2
Data set [11] has the same target. Put plainly: Inhibition of Trypanosoma cruzi trypanothione reductase at 2 uM using 40 uM trypanothione disulfide as substrate by spectrophotometric method relative to control. In a few lines:
as §2

A short description of data set [12]: Mixed-type inhibition of Trypanosoma brucei trypanothione reductase assessed as enzyme-substrate complex using varying levels of trypanothione disulfide as substrate by Lineweaver-burk plot analysis. In a few lines: (§3)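 TbTryR kinetics in HEPES/EDTA pH 7.5 with 100 µM NADPH; TS2 varied 20–200 µM at several inhibitor levels, DMSO control; Lineweaver-Burk plots; Ki and Ki' fitted.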

The test system of data set [13] is Trypanosoma brucei. Description: Inhibition of Trypanosoma brucei trypanothione reductase at 5 uM using 100 uM trypanothione disulfide as substrate by spectrophotometric method relative to control. In a few lines: (§4)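 TbTryR (about 2 nM) in 40 mM HEPES, 1 mM EDTA, pH 7.5 with 100 µM NADPH; inhibitor 5 µM from DMSO stock, fixed TS2 at 100 or 40 µM; NADPH consumption followed as absorbance decrease; inhibition relative to DMSO control.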

Data set [14] has as its system Trypanosoma brucei. Description: Inhibition of Trypanosoma brucei trypanothione reductase at 5 uM using 40 uM trypanothione disulfide as substrate by spectrophotometric method relative to control. The method, boiled down: as §4
Data set [15] is described as follows: Mixed-type inhibition of Trypanosoma brucei trypanothione reductase assessed as enzyme-substrate-inhibitor complex using varying levels of trypanothione disulfide as substrate by Lineweaver-burk plot analysis. The method, boiled down: as §3
The nature of data set [16]: Stability of the compound. Format: physicochemical.
Data set [17] deals with Trypanothione reductase (Trypanosoma cruzi) (UniProt P28593). Description: Inhibition of Trypanosoma cruzi trypanothione reductase at 50 uM using 100 uM trypanothione disulfide as substrate by spectrophotometric method relative to control.
Chain of Trypanothione reductase (Trypanosoma cruzi) (P28593 whole entry, looked up): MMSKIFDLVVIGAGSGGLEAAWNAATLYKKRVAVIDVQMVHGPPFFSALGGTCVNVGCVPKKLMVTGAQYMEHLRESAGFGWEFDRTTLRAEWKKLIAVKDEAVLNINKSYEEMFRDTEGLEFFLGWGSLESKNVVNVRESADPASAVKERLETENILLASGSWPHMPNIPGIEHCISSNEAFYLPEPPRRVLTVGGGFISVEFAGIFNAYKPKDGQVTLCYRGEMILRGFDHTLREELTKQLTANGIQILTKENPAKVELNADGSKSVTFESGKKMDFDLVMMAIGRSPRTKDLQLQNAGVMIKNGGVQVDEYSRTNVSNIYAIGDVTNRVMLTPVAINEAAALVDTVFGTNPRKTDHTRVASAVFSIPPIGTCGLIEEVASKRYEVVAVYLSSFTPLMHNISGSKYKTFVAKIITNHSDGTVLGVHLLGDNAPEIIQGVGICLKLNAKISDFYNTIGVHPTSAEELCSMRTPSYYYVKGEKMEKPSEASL
The target of data set [18] is Rhodesain (Trypanosoma brucei rhodesiense) (UniProt Q95PM0). Description: Inhibition of Trypanosoma brucei rhodesiense rhodesain assessed as second-order rate constant using Cbz-Phe-Arg-AMC as substrate measured for 10 mins by spectrofluorometric analysis.

Active and inactive are the calls of the source. The calls are words filed in the database; no cut-off is given here.

Chain of Rhodesain (Q95PM0 whole entry): as the sequence (Q95PM0 1-450) above

In general, IC50 refers to the point on the concentration scale where inhibition reaches its midpoint. Read a high IC50 as weaker potency in that assay. Usually inhibition stands for how much of the control response was suppressed. `CC1CCc2c(nc3ccc([N+](=O)[O-])cc3c2NCCCCCCNc2c3c(nc4ccc([N+](=O)[O-])cc24)CC(C)CC3)C1` (stereo unspecified): the selectivity ratio at 48 h in [1] worked out at 38.5. The results for the IC50 (in data set [2]; against Rhodesain; in [7]) were 680 nM, 5800 nM and 620 nM, respectively. In addition, in the data set with Leishmania infantum, the result was Active. Besides, the inhibition result in data set [3] is “Active”. Also, the Ratio IC50 in data set [4] amounted to 10. The inhibition result is “Dose-dependent effect” in data set [5] and 82% in data set [6].
As for `c1ccc2c(NCCCCCCNc3c4c(nc5ccccc35)CCCC4)c3c(nc2c1)CCCC3`, the inhibition in [8] was 15.1%; in data set [9] it was 56.6 to 57.5%; in data set [10] it was 45.2 to 47.9%; in data set [11] it was 27.5 to 29.2%; in data set [6], 25%. Besides, the IC50 with J774.1 worked out at 3000 nM; in [2], 330 nM; in [7], 260 nM. The outcome with Leishmania infantum was Active.
For `Clc1ccc2c(NCCCCCCNc3c4c(nc5cc(Cl)ccc35)CCCC4)c3c(nc2c1)CCCC3`, the selectivity ratio at 48 h in [1] amounted to 4.4. The IC50 in the data set on J774.1 amounted to 2800 nM; in data set [2], 710 nM; against Rhodesain, 7400 nM; in data set [7], 640 nM. Moreover, in the data set on Leishmania infantum, the result was Active. The inhibition entry in [3] is “Active”. Moreover, the Ratio IC50 in data set [4] was 10. For the same molecule, the inhibition result in data set [5] is “Dose-dependent effect”; in [6] it was 61%.
Usually Ki stands for a dissociation constant, usually derived from enzyme kinetics or from competition with a known ligand. On to `C1=Cc2c(nc3ccccc3c2NCCCCCCCNc2c3c(nc4ccccc24)CCC=C3)CC1`, for which the selectivity ratio at 48 h in data set [1] amounted to 152. For the same molecule, the results for the IC50 (in the data set on J774.1; in data set [2]; in [7]) were 1500 nM, 10 nM and 10 nM, respectively. Moreover, the inhibitory constant (Ki) in data set [12] came to 1200 nM; in data set [15], 12000 nM. Moreover, the inhibition with Trypanosoma brucei [13] was determined as 53%; in the data set on Trypanosoma brucei [14], 47%. The result in the data set with Leishmania infantum was Active. The inhibition entry in [3] is “Active”. Moreover, in [16], the Stability result was “Stable”.
As to `c1ccc2c(NCCCCCCCCNc3c4c(nc5ccccc35)CCCC4)c3c(nc2c1)CCCC3`, the inhibition is 28.8 to 32.9% in data set [8]; 100% in data set [17]; 73.3 to 78.3% in [9]; 64.4 to 68.5% in data set [10]; 45 to 46.7% in [11]; “Dose-dependent effect” in data set [5]. The molecule also registered an inhibition in data set [6] of 87%. The figures for the 50% inhibitory concentration (IC50) (in [2]; against Rhodesain; in data set [7]) were 660 nM, 16900 nM and 400 nM, respectively. Also, in the data set on Leishmania infantum, the result was Active.
As for `CN1CCN(C(=O)N[C@@H](Cc2ccccc2)C(=O)N[C@H](/C=C/S(=O)(=O)c2ccccc2)CCc2ccccc2)CC1`, the K in [18] is 500000 M⁻¹ s⁻¹.
Take `c1ccc2c(NCCCCCCCNc3c4c(nc5ccccc35)CCCC4)c3c(nc2c1)CCCC3`: the inhibition in [8] was 23.2 to 25.8%; with Trypanosoma brucei [13] it was 53%; in data set [9] it was 66.4%; with Trypanosoma brucei [14], 66%; in [10] it was 51 to 55%; in data set [11], 34.4 to 37.8%. In data set [6], this molecule registered an inhibition of 44%. The values for the IC50 in data set [2] and in [7] were 590 nM and 160 nM, respectively. Moreover, in the data set on Leishmania infantum, the result was Active.

Source of the values: ChEMBL document CHEMBL4052757, “Bistacrines as potential antitrypanosomal agents” (Bioorg Med Chem, 2017).
